Our source for the Activity values is ChEMBL document CHEMBL1156231, “Alkylation of a human telomere sequence by heterotrimeric chlorambucil PI polyamide conjugates” (Bioorg Med Chem, 2010).

Molecules are shown by their SMILES. Active and inactive are the calls of the source. The rule behind the calls is not given here.

For experiment [1], the system named is Nucleic Acid. The experiment can be described thus: Binding affinity to human telomeric DNA expressed in Escherichia coli DH5alpha assessed as alkylation of complementary C rich site at 50 to 200 nM after 24 hrs by PAGE analysis. Summed up:
(§1)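 5'-Texas Red-labelled telomere-containing DNA fragment (insert cloned and propagated in E. coli DH5a, PCR-amplified, purified), alkylated with conjugate at various concentrations in 5 mM sodium phosphate buffer pH 7.0, 10% DMF, room temperature, 24 h. Reaction stopped with calf thymus DNA and heating 95 °C, 5 min. Alkylation sites read by high-resolution denaturing polyacrylamide gel electrophoresis.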

The test system of experiment [2] is Nucleic Acid. The experiment can be described thus: Binding affinity to human telomeric DNA expressed in Escherichia coli DH5alpha assessed as alkylation of G and C rich strand at 10 nM after 24 hrs by PAGE analysis. The gist of the method:
as §1

Experiment [3] deals with Nucleic Acid. The experiment can be described thus: Binding affinity to human telomeric DNA expressed in Escherichia coli DH5alpha assessed as alkylation of G rich 5^-GGTTAGGGTTA-3^ strand at 50 to 200 nM after 24 hrs by PAGE. Summed up: as §1

With `CN(C)CCCNC(=O)c1nc(NC(=O)c2nc(NC(=O)c3nc(NC(=O)CCNC(=O)CCNC(=O)c4nc(NC(=O)c5nc(NC(=O)c6nc(NC(=O)CCCc7ccc(N(CCCl)CCCl)cc7)cn6C)cn5C)cn4C)cn3C)cn2C)cn1C`, the outcome in the experiment on Nucleic Acid [1] and in the experiment on Nucleic Acid [2] was Active. Besides, the outcome in the experiment on Nucleic Acid [3] was inactive.
